Measurements: paper PMC12069899 (Acta Pharmaceutica Sinica. B, 2024)
No end group written: not given here.

Experiments:
[1] = system: TRPV4 channel; assay: Whole-cell patch clamp, GSK101-evoked TRPV4 currents in HEK293; type: cell-based; conditions: GSK101 0.3 μmol/L, extracellular; ∼25 °C
Summary of the method: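 HEK293 cells were transiently transfected with TRPV4 by lipofection. Whole-cell voltage clamp was performed 24 h after transfection at ~25 °C; currents were filtered at 2 kHz and digitized at 10 kHz. Current was evoked by the TRPV4 activator GSK101, with GSK219 as the selective inhibitor. Test compound stock was freshly diluted in normal saline.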

[2] = system: mice (conditioned place preference); assay: Conditioned place preference; type: in vivo, mouse; conditions: s.c.; morphine 10 mg/kg; P10581 2 μg/kg, 100 μL; n = 5
Summary of the method: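 Two-chamber boxes (20 × 20 × 20 cm), one with vertical black-white stripes and one with horizontal stripes. Conditioning training was repeated for 4 days. On Day 5, 24 h after the final dose, mice were placed in the central chamber with free access to both chambers for 15 min. Score = time on the drug-paired side postconditioning minus preconditioning. Dosing was blinded.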

[3] = system: rats (analgesic tolerance, CCI); assay: Chronic analgesic tolerance in CCI neuropathic pain; type: in vivo, rat
[4] = system: TRPV4 channel; assay: Analgesia in homozygous Trpv4−/− mice, CFA pain; type: in vivo, mouse; conditions: 5 mg/kg, 2 h or 3 h post-injection; n = 4–5
[5] = system: TRPC1 and TRPC6; conditions: MS channels in DRG neurons; ref [27]; cited from earlier work
[6] = system: rats (mechanical hyperalgesia induced by Carr.); assay: Randall–Selitto test, carrageenan inflammatory pain, peptide given i.d.; type: in vivo, Sprague–Dawley rat
Summary of the method: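 SD rats (180–220 g) received Carr. (1%, 5 μL) i.d. into the right hindpaw after baseline PWT. Test compound was given i.d. in 5 μL at the inflamed site 1.5 h after Carr. PWT was measured 2 h after dosing. AUC (g·min) was calculated per rat, and ΔPWT = PWT(post-drug) − PWT(pre-drug). Saline was the control. Dosing was blinded; mean ± SEM.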

[7] = system: stretch-activated cationic currents in mammalian astrocytes, cardiomyocytes, and the central nervous system; conditions: ref [23], [24], [25], [26]; cited from earlier work
[8] = system: Piezo1/Piezo2 channel; conditions: ref [63], [64]; cited from earlier work
[9] = system: rats (cold pain); assay: Cold plantar test; type: in vivo, rat; conditions: i.d. 1200 ng/kg, 5 μL; n = 5
[10] = system: rats (mechanical hyperalgesia and neuropathic pain); conditions: ref [1], [27]; cited from earlier work
[11] = system: rats (thermal pain); assay: Thermal laser test of hot pain; type: in vivo, rat; conditions: i.d. 1200 ng/kg, 5 μL; laser 52.5 ± 0.5 °C; n = 5

CC(C)C[C@H](NC(=O)c1cc2ccccc2s1)C(=O)N1CCN(C(=O)[C@H](CO)NS(=O)(=O)c2ccc(Cl)cc2Cl)CC1 [GSK101]
activation of TRPV4 current [1]: robust increase in the currents

CN1CC[C@]23c4c5ccc(O)c4O[C@H]2[C@@H](O)C=C[C@H]3[C@H]1C5 [morphine]
CPP preference score [2]: significantly increased CPP scores | loss of anti-hyperalgesic effect on repeated injection ([3]; i.d. 5 mg/kg twice a day, CCI): completely lost its anti-hyperalgesic effect from Day 4 | chronic tolerance after repeated injections ([3]; i.d. twice a day, 9 days, from Day 8 after CCI, morphine 5 mg/kg, P10581 8 μg/kg): time-dependent decrease in PWT | anti-hyperalgesic effect of morphine in WT vs. Trpv4-deficient mice [4]: equally effective in the anti-hyperalgesic effects among wild-type and Trpv4-deficient mice

GsMTx4 (GCLEFWWKCNPNDDKCCRPKLKCSKLFKLCNFSF; ends and bridges not checked; cysteine pairing not given here; UniProt Q7YT39 47-80, looked up)
channel sensitivity to GsMTx4 [5]: GsMTx4-sensitive | effect on PWT at low dose ([6]; i.d. 0.6 μg/kg, 5 μL, n = 6): only a mild impact on PWT | IC50 for anti-hyperalgesic effect (ΔPWT) ([6]; i.d., 2 h after injection, Hill equation fit, n = 5 per group, mean ± SEM): 689.3 ± 21.5 ng/kg | dose dependence of analgesic effect ([6]; i.d., Fig. 1G): dose-dependent | inhibition of stretch-activated cationic currents [7]: inhibit stretch-activated cationic currents | channel sensitivity to GsMTx4 [8]: sensitive to GsMTx4 | effect on PWL, cold pain [9]: neither P10581 nor GsMTx4 at 1200 ng/kg (i.d. 5 μL) affected PWL following cold stimulus | reduction of mechanical hyperalgesia and neuropathic pain [10]: reduce mechanical hyperalgesia and neuropathic pain in rats | effect on paw withdrawal latency (PWL), hot pain [11]: did not change their PWL when compared to the saline group
